Active and inactive are the calls of the source. No cut-off for these calls is given here.
Key:
Mus musculus [1] = assay: Anti-inflammatory activity in poly(I:C)-induced airway inflammation C57BL/6 mouse model assessed as reduction in mKC expression in lung at 10 mg/kg, ip administered 1 day prior to poly(I:C) stimulation and redosed on day 2 followed by poly(I:C) stimulation; type: functional, organism-based
How it was run: (§1)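 Male C57BL/6J mice, 12 weeks old, were given 10 mg/kg i.p. one day before stimulation. The next day they got a second dose, immediately followed by intranasal poly(I:C) (300 μg in 50 μL PBS) or PBS alone. Compound was taken up in DMSO and diluted in 10% hydroxypropyl β-cyclodextrin in PBS. Mice were euthanized one day later and lung tissue was collected for cytokine expression.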

Mus musculus [2] = assay: (§2) Anti-inflammatory activity in poly(I:C)-induced airway inflammation C57BL/6 mouse model assessed as reduction in neutrophils recruitment into bronchoalveolar lavage fluid at 10 mg/kg, ip administered 1 day prior to poly(I:C) stimulation and redosed on day 2 followed by poly(I:C) stimulation by trypan blue staining-based hemocytometric analysis; type: functional, organism-based
Mus musculus [3] = assay: Anti-inflammatory activity in poly(I:C)-induced airway inflammation C57BL/6 mouse model assessed as reduction in mIL6 expression in lung at 10 mg/kg, ip administered 1 day prior to poly(I:C) stimulation and redosed on day 2 followed by poly(I:C) stimulation; type: functional, organism-based; how it was run: as §1
CREB-binding protein = CREB-binding protein (Homo sapiens, UniProt Q92793); assay: Inhibition of CBP (unknown origin) after 1 hr by TR-FRET assay
How it was run: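 Isolated bromodomain in a kit TR-FRET assay. Inhibitor series 0.01 nM to 100 μM, incubated 1 h at room temperature. Excitation 340 nm, emission read at 620 and 670 nm with 100 μs delay and 500 μs window. IC50 from the sigmoidal plot of the 670/620 ratio against concentration. Mean of at least two runs.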

Mus musculus [4] = assay: Anti-inflammatory activity in poly(I:C)-induced airway inflammation C57BL/6 mouse model assessed as reduction in mCIG5 expression in lung at 10 mg/kg, ip administered 1 day prior to poly(I:C) stimulation and redosed on day 2 followed by poly(I:C) stimulation; type: functional, organism-based; how it was run: as §1
Mus musculus [5] = assay: Anti-inflammatory activity in poly(I:C)-induced airway inflammation C57BL/6 mouse model assessed as reduction in mISG54 expression in lung at 10 mg/kg, ip administered 1 day prior to poly(I:C) stimulation and redosed on day 2 followed by poly(I:C) stimulation; type: functional, organism-based; how it was run: as §1
[6] = molecular target: T1, Bromodomain-containing protein 4 (Homo sapiens, UniProt O60885); assay: Inhibition of BRD4 in human SAE cells assessed as reduction in TLR3 agonist poly(I:C) -induced ISG56 RNA expression preincubated for 24 hrs followed by poly(I:C) addition and measured after 4 hrs by SYBR green dye-based qRT-PCR analysis; type: cell-based
[7] = molecular target: T1, Bromodomain-containing protein 4; assay: Inhibition of BRD4 in human SAE cells assessed as reduction in TLR3 agonist poly(I:C) -induced IL-8 RNA expression preincubated for 24 hrs followed by poly(I:C) addition and measured after 4 hrs by SYBR green dye-based qRT-PCR analysis; type: cell-based
[8] = molecular target: T1, Bromodomain-containing protein 4; assay: Inhibition of BRD4 in human SAE cells assessed as reduction in TLR3 agonist poly(I:C) -induced grobeta RNA expression preincubated for 24 hrs followed by poly(I:C) addition and measured after 4 hrs by SYBR green dye-based qRT-PCR analysis; type: cell-based
[9] = molecular target: T1, Bromodomain-containing protein 4; assay: Inhibition of BRD4 in human SAE cells assessed as reduction in TLR3 agonist poly(I:C) -induced ISG54 RNA expression preincubated for 24 hrs followed by poly(I:C) addition and measured after 4 hrs by SYBR green dye-based qRT-PCR analysis; type: cell-based
[10] = Volume of distribution at steady state in rat at 10 mg/kg, iv; type: ADME, organism-based; settings: in vivo, read-out: Vdss
[11] = Cmax in rat at 20 mg/kg, po; type: ADME, organism-based; set-up: dose 20 mg/kg, route oral; settings: in vivo
Mus musculus [12] = assay: as §2, with “total cells in” for “neutrophils recruitment into”; type: functional, organism-based
[13] = Total clearance in rat at 10 mg/kg, iv; type: ADME, organism-based; settings: in vivo
[14] = AUC (0 to t) in rat at 20 mg/kg, po; type: ADME, organism-based; settings: in vivo
[15] = Half life in rat at 10 mg/kg, iv; type: ADME, organism-based; settings: in vivo
[16] = AUC (0 to t) in rat at 10 mg/kg, iv; type: ADME, organism-based; settings: in vivo

CREB-binding protein, sequence (Q92793 whole entry): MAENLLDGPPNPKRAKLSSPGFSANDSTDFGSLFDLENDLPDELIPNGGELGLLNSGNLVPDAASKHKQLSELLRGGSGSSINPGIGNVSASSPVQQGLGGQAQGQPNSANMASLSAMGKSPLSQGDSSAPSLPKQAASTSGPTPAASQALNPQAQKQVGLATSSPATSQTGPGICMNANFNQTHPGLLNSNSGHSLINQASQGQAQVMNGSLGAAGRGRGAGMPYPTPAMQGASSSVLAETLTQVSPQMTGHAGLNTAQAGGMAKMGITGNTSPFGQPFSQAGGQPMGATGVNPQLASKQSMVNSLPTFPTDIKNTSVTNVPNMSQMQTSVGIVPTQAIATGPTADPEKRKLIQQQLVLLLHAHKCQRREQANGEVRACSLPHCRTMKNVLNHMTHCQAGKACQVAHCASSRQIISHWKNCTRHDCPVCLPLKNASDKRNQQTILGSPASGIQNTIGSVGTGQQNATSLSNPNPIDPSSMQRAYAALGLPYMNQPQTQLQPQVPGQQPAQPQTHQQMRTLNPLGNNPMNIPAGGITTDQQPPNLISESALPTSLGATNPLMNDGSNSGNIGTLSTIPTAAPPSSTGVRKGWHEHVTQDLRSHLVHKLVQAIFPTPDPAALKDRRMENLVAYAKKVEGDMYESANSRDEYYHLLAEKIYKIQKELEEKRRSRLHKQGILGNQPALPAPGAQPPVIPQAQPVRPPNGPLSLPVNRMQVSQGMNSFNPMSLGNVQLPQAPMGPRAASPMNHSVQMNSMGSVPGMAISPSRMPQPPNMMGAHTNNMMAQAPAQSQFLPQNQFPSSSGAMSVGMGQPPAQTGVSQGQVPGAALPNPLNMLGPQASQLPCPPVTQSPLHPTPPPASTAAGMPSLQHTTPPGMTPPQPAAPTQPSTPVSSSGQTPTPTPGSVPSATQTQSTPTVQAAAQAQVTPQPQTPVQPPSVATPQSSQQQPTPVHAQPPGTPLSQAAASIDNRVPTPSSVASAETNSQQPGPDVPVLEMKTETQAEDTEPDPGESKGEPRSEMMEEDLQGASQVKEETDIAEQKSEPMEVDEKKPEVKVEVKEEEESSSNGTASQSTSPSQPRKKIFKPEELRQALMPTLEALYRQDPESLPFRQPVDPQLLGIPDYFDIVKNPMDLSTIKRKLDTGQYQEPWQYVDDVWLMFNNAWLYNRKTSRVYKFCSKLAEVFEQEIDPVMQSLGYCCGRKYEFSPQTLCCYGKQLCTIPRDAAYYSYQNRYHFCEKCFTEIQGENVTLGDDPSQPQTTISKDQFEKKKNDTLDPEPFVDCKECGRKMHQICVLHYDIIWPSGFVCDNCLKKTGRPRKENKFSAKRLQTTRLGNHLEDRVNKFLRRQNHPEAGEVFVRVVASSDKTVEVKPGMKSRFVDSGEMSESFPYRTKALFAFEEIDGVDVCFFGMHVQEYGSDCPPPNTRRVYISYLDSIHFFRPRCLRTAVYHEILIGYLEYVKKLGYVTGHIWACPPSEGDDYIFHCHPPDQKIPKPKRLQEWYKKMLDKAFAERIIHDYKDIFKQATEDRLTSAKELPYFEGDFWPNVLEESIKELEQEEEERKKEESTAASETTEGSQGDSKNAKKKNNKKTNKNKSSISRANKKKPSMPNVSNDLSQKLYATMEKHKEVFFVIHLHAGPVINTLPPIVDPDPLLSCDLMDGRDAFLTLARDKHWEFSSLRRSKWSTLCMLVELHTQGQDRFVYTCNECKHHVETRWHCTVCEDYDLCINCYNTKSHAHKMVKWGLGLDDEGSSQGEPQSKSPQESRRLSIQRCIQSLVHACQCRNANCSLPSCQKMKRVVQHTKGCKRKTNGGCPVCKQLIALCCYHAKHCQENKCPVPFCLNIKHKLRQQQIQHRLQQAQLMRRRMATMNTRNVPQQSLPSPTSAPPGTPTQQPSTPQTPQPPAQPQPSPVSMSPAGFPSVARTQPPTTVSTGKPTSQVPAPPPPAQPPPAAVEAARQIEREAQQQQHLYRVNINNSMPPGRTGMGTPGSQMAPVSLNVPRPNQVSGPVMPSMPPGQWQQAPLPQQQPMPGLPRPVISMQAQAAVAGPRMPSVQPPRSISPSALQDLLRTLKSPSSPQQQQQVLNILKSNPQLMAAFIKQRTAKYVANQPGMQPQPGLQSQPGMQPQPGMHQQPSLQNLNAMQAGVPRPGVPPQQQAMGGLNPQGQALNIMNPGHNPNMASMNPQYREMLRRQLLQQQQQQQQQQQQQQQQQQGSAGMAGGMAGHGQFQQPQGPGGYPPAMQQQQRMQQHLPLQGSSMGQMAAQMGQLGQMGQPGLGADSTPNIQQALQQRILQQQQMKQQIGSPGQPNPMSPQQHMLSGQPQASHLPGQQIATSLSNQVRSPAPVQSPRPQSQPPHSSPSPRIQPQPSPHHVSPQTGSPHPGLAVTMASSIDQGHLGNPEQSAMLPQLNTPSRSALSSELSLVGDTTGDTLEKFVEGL

Structure (SMILES) | Activity (Mus musculus [1]) | Activity (Mus musculus [2]) | Activity (Mus musculus [3]) | IC50 (CREB-binding protein) [µM] | Activity (Mus musculus [4]) | Activity (Mus musculus [5]) | IC50 [6] [µM] | IC50 [7] [µM] | IC50 [8] [µM] | IC50 [9] [µM] | Vd [10] [L/kg] | Cmax [11] [ng/mL] | Activity (Mus musculus [12]) | clearance [13] [mL/min/kg] | AUC(0-t) [14] [ng·h/mL] | half-life [15] [h] | AUC(0-t) [16] [ng·h/mL]
Cc1sc2c(c1C)C(c1ccc(Cl)cc1)=N[C@@H](CC(=O)OC(C)(C)C)c1nnc(C)n1-2 | inactive | inactive | inactive | 9.6 | inactive | inactive | – | – | – | – | – | – | – | – | – | – | –
CC(C)(C)c1cc(-c2nnc(-c3cc(F)cc(Cl)c3)o2)no1 | – | – | – | – | – | – | 7.7 | 4.3 | 3.9 | 7.9 | – | – | – | – | – | – | –
Cc1cc(/N=N/c2ccc3c(c2)CCC(=O)N3)c(N)cc1O | Active | Active | Active | > 10 | Active | Active | 0.51 | 0.53 | 0.58 | 0.49 | 0.864 | 80 | Active | 11.5 | 450 | 1.2 | 14700
COc1cc(OC)c2c(=O)[nH]c(-c3cc(C)c(OCCO)c(C)c3)nc2c1 [APABETALONE] | inactive | inactive | inactive | > 10 | inactive | inactive | – | – | – | – | – | – | – | – | – | – | –

Reference: ChEMBL document CHEMBL4152207, “Discovery of potent and selective BRD4 inhibitors capable of blocking TLR3-induced acute airway inflammation” (Eur J Med Chem, 2018)
